What was measured:
[1] = Partition coefficient (logP); format: physicochemical; conditions: octanol/water
[2] = species: Homo sapiens; experiment: Inhibitory activity against human platelet aggregation.; format: functional
How it was run: (§1)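 Human citrated PRP (blood:3.2% citrate 8:1; 120g, 15 min, 23 °C), count adjusted to 250 000–300 000/mm^3 with autologous PPP, gassed with 5% CO2/95% air, held at 37 °C. Test compound incubated 4 min. Aggregation triggered with each donor's minimal ADP concentration giving full biphasic response. Light transmission recorded 5.5 min. IC50 from regression of % inhibition on log molar concentration; mean ± SE, 4–6 determinations.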

[3] = species: Homo sapiens; experiment: Inhibitory activity against human platelet aggregation; Inactive; format: functional; how it was run: as §1
[4] = species: Homo sapiens; experiment: Inhibitory activity against human platelet aggregation at 200 uM; format: functional

| Structure (SMILES) | logP ([1]; read-out: logP) | IC50 ([2]; Homo sapiens, read-out: IC50) [µM] | other results |
| --- | --- | --- | --- |
| c1cc(CN2CCCCC2)ccc1CN1CCCCC1 | 3.57 | 8460 | – |
| CCN(CC)C(=O)C1CCCN(Cc2ccc(-c3ccc(CN4CCCC(C(=O)N(CC)CC)C4)cc3)cc2)C1 (stereo not drawn) | 5.43 | 478 | – |
| CCN(CC)C(=O)C1CCCN(CCCCCCCCCCN2CCCC(C(=O)N(CC)CC)C2)C1 (stereo not drawn) | 5.92 | 207 | – |
| CCOC(=O)C1CCCN(Cc2ccc(CN3CCCC(C(=O)OCC)C3)cc2)C1 (stereo not drawn) | 4.21 | 757 | – |
| CCCCCCCCCCN1CCCC(C(=O)N2CCN(C(=O)C3CCCN(CCCCCCCCCC)C3)CC2)C1 (stereo not drawn) | – | 16 | logP [1]: 9.06 |
| COc1cc(CNC(=O)C2CCCN(Cc3ccc(CN4CCCC(C(=O)NCc5cc(OC)c(OC)c(OC)c5)C4)cc3)C2)cc(OC)c1OC (stereo not drawn) | 4.06 | 134 | – |
| CCCCCCCCCCN1CCCC(NC(=O)C2CCCN(CCCCCCCCCC)C2)C1 (stereo not drawn) | – | – | IC50 [3]: Not Active; logP [1]: 9.96 |
| CCCCCN1CCCC(C(=O)N2CCCN(C(=O)C3CCCN(CCCCC)C3)CC2)C1 (stereo not drawn) | 4.63 | 84.6 | – |
| O=C(C1CCCN(Cc2ccc(CN3CCCC(C(=O)N(Cc4ccccc4)Cc4ccccc4)C3)cc2)C1)N(Cc1ccccc1)Cc1ccccc1 (stereo not drawn) | 8.03 | 303 | – |
| CCCCCCCCCCN1CCCC(C(=O)N2CC(C)N(C(=O)C3CCCN(CCCCCCCCCC)C3)C(C)C2)C1 (stereo not drawn) | – | 22.9 | logP [1]: 10.096 |
| CCN(CC)C(=O)C1CCCN(Cc2ccc(Cl)cc2)C1 (stereo not drawn) | 3.49 | 217 | – |
| CCN(CC)C(=S)C1CCCN(Cc2ccc(CN3CCCC(C(=S)N(CC)CC)C3)cc2)C1 (stereo not drawn) | 5.01 | 51.6 | – |
| O=C(C1CCCN(Cc2ccc(CN3CCCC(C(=O)N4CCOCC4)C3)cc2)C1)N1CCOCC1 (stereo not drawn) | 0.74 | 1650 | – |
| Br.Br.CCN(CC)C(=O)C1CC(C(=O)N(CC)CC)CN(Cc2ccc(CN3CC(C(=O)N(CC)CC)CC(C(=O)N(CC)CC)C3)cc2)C1 (stereo not drawn) | 3.39 | – | IC50 [3]: Not Active |
| CCN(CC)C(=O)C1CCCN(CC2CCC(CN3CCCC(C(=O)N(CC)CC)C3)CC2)C1 (stereo not drawn) | 4.57 | > 1000 | – |
| CCCCCCCCCCN1CCCC(C(=O)N2CCC(C3CCN(C(=O)C4CCCN(CCCCCCCCCC)C4)CC3)CC2)C1 (stereo not drawn) | – | 25.9 | logP [1]: 11.322 |
| CC(C)N(C)C(=O)C1CCCN(Cc2ccc(CN3CCCC(C(=O)N(C)C(C)C)C3)cc2)C1 (stereo not drawn) | 3.48 | 144 | – |
| O=C(O)C1CCCN(Cc2ccc(CN3CCCC(C(=O)O)C3)cc2)C1 (stereo not drawn) | 2.45 | > 500 | – |
| CCN(Cc1ccccc1)C(=O)C1CCCN(Cc2ccc(CN3CCCC(C(=O)N(CC)Cc4ccccc4)C3)cc2)C1 (stereo not drawn) | 5.76 | 37.7 | – |
| CCCCCCCCCCN1CCCC(C(=O)N2CCN(C(=O)C3CCCN(CCCCCCCCCC)C3)C(C)C2)C1 (stereo not drawn) | – | 20.9 | logP [1]: 9.58 |
| CC(=O)NCC1CCCN(Cc2ccc(CN3CCCC(CNC(C)=O)C3)cc2)C1 (stereo not drawn) | 0.74 | – | – |
| CCN(CC)C(=O)C1CCCN(Cc2ccccc2-c2ccccc2CN2CCCC(C(=O)N(CC)CC)C2)C1 (stereo not drawn) | 5.43 | 354 | – |

| Structure (SMILES) | logP ([1]; read-out: logP) | IC50 ([2]; Homo sapiens, read-out: IC50) [µM] | other results |
| --- | --- | --- | --- |
| CCCCN(CC)C(=O)C1CCCN(Cc2ccc(CN3CCCC(C(=O)N(CC)CCCC)C3)cc2)C1 (stereo not drawn) | 5.55 | 18.4 | – |
| CC(O)C1CCCN(Cc2ccc(CN3CCCC(C(C)O)C3)cc2)C1 (stereo not drawn) | 2.3 | 589 | – |
| CCCCCCCCCCN1CCCC(C(=O)N2CC(C)N(C(=O)C3CCCN(CCCCCCCCCC)C3)CC2C)C1 (stereo not drawn) | – | 23.8 | logP [1]: 10.096 |
| CCN(CC)C(=O)C1CCCN(CCCCCCCCCCCCN2CCCC(C(=O)N(CC)CC)C2)C1 (stereo not drawn) | 6.96 | 85.3 | – |
| O=C(C1CCCN(Cc2ccc(CN3CCCC(C(=O)N4CCSCC4)C3)cc2)C1)N1CCSCC1 (stereo not drawn) | 2.89 | 311 | – |
| CCCCCCN(C)C(=O)C1CCCN(Cc2ccc(CN3CCCC(C(=O)N(C)CCCCCC)C3)cc2)C1 (stereo not drawn) | 6.59 | 48.8 | – |
| CC(C)N(C(=O)C1CCCN(Cc2ccc(CN3CCCC(C(=O)N(C(C)C)C(C)C)C3)cc2)C1)C(C)C (stereo not drawn) | 5.55 | 58.8 | – |
| O=C(C1CCCN(Cc2ccc(CN3CCCC(C(=O)N4CCC(Cc5ccccc5)CC4)C3)cc2)C1)N1CCC(Cc2ccccc2)CC1 (stereo not drawn) | 8.14 | 277 | – |
| O=C(C1CCCN(Cc2ccc(CN3CCCC(C(=O)N4CCCC4)C3)cc2)C1)N1CCCC1 (stereo not drawn) | 2.75 | 32.7 | – |
| CCN(CC)C(=O)C1CCCN(Cc2ccccc2)C1 (stereo not drawn) | 2.75 | 7400 | – |
| CCN(CC)C(=O)C1CCCN(Cc2ccccc2Cl)C1 (stereo not drawn) | 3.49 | 2810 | – |
| CCCN(CCC)C(=O)C1CCCN(Cc2ccc(CN3CCCC(C(=O)N(CCC)CCC)C3)cc2)C1 (stereo not drawn) | 5.55 | 39.3 | – |
| CCN(CC)C(=O)C1CCCN(Cc2cccc(Cl)c2)C1 (stereo not drawn) | 3.49 | 1650 | – |
| O=C(C1CCCN(Cc2ccc(CN3CCCC(C(=O)N4CCCCC4)C3)cc2)C1)N1CCCCC1 (stereo not drawn) | 3.79 | 28.9 | – |
| Br.CCN(CC)C(=O)C1CCCN(Cc2ccc(C(C)(C)C)cc2)C1 (stereo not drawn) | 4.83 | – | IC50 [2]: Not Active; inhibition at 200 µM [4]: 2% |
| CC1CCCN(Cc2ccc(CN3CCCC(C)C3)cc2)C1 (stereo not drawn) | 4.6 | > 500 | – |
| O=C(NCc1ccccc1)C1CCCN(Cc2ccc(CN3CCCC(C(=O)NCc4ccccc4)C3)cc2)C1 (stereo not drawn) | 4.18 | 53.6 | – |
| CCN(CC)C(=O)C1CCCN(CN2CC2)C1 (stereo not drawn) | 2.43 | 3250 | – |
| CCCN(C)C(=O)C1CCCN(Cc2ccc(CN3CCCC(C(=O)N(C)CCC)C3)cc2)C1 (stereo not drawn) | 3.48 | 34.6 | – |
| CCN(CC)C(=O)C1CCCN(CCCCCCCCN2CCCC(C(=O)N(CC)CC)C2)C1 (stereo not drawn) | 4.89 | 214 | – |
| CCCCCCCCCCN1CCCC(C(=O)N(CC)CC)C1 (stereo not drawn) | 5.76 | 242 | – |
| CCCCCCCCCCN1CCCC(C(=S)N(CC)CC)C1 (stereo not drawn) | 6.53 | 358 | – |

Source: ChEMBL document CHEMBL1128335, “Design and synthesis of piperidine-3-carboxamides as human platelet aggregation inhibitors” (J Med Chem, 1995)
